Measured values reported in ChEMBL document CHEMBL1140861, “Short antisense oligonucleotides with novel 2'-4' conformationaly restricted nucleoside analogues show improved potency without increased toxicity in animals” (J Med Chem, 2009).
Activity calls are given as the source filed them. The rule behind the calls is not given here.

Assays:
Mus musculus [1] = assay: Reduction of PTEN mRNA level in ip dosed BALB/c mouse liver after 72 hrs; type: functional
bEND = assay: Reduction in mouse PTEN mRNA level expressed in mouse bEND cells; type: functional, cell-based
Outline: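 bEND mouse brain endothelial cells transfected with ASO using lipofectin; PTEN mRNA reduction measured over a dose range; IC50 taken from dose-response curves.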

Mus musculus [2] = species on record: Mus musculus; assay: Binding affinity to mouse PTEN mRNA assessed as melting temperature
Outline: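 Tm of ASO–RNA duplex, i.e. melting temperature of the ASO hybridised to its complementary RNA.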

Mus musculus [3] = assay: Reduction of PTEN mRNA level in BALB/c mouse liver at 37 mg/kg, ip after 72 hrs; type: functional, organism-based; design: dose 37 mg/kg
Mus musculus [4] = assay: Hepatotoxicity in BALB/c mouse assessed as increase in liver ALT level at 60 mg/kg, ip after 72 hrs; type: toxicity, organism-based; design: dose 60 mg/kg, route intraperitoneal; details: in vivo
Mus musculus [5] = assay: Reduction of PTEN mRNA level in BALB/c mouse liver at 60 mg/kg, ip after 72 hrs; type: functional, organism-based; design: dose 60 mg/kg

COCCO[C@@H]1[C@H](O)[C@@H](COP(O)(=S)O[C@H]2[C@@H](OCCOC)[C@H](n3ccc(=O)[nH]c3=O)O[C@@H]2COP(O)(=S)O[C@H]2C[C@H](n3cc(C)c(=O)[nH]c3=O)O[C@@H]2COP(O)(=S)O[C@H]2[C@@H](O)[C@H](n3cnc4c3N=CNC4N)O[C@@H]2COP(O)(=S)O[C@H]2[C@@H](O)[C@H](n3cnc4c(=O)[nH]c(N)nc43)O[C@@H]2COP(O)(=S)O[C@H]2[C@@H](O)[C@H](n3ccc(N)nc3=O)O[C@@H]2COP(O)(=S)O[C@H]2[C@@H](O)[C@H](n3cnc4c(N)ncnc43)O[C@@H]2COP(O)(=S)O[C@H]2[C@@H](O)[C@H](n3ccc(N)nc3=O)O[C@@H]2COP(O)(=S)O[C@H]2[C@@H](O)[C@H](n3cc(C)c(=O)[nH]c3=O)O[C@@H]2COP(O)(=S)O[C@H]2[C@@H](O)[C@H](n3cnc4c(=O)[nH]c(N)nc43)O[C@@H]2COP(O)(=S)O[C@H]2[C@@H](O)[C@H](n3cnc4c(=O)[nH]c(N)nc43)O[C@@H]2COP(O)(=S)O[C@H]2[C@@H](O)[C@H](n3ccc(N)nc3=O)O[C@@H]2COP(O)(=S)O[C@H]2[C@@H](OCCOC)[C@H](n3cc(C)c(N)nc3=O)O[C@@H]2COP(O)(=S)O[C@H]2[C@@H](OCCOC)[C@H](n3ccc(=O)[nH]c3=O)O[C@@H]2COP(=O)(O)O)O[C@H]1n1cc(C)c(N)nc1=O (stereo partly drawn)
ED50 (Mus musculus [1]): > 45 mg/kg
IC50 (bEND): > 20 nM
Tm (Mus musculus [2]): 50.8 °C

Cc1cn([C@@H]2O[C@@]3(COP(O)(=S)O[C@H]4[C@H]5OC[C@]4(CO)O[C@H]5n4cc(C)c(N)nc4=O)CO[C@@H]2[C@@H]3OP(O)(=S)OC[C@H]2O[C@@H](n3cnc4c(N)ncnc43)[C@H](O)[C@@H]2OP(O)(=S)OC[C@H]2O[C@@H](n3cnc4c(=O)[nH]c(N)nc43)[C@H](O)[C@@H]2OP(O)(=S)OC[C@H]2O[C@@H](n3cnc4c(=O)[nH]c(N)nc43)[C@H](O)[C@@H]2OP(O)(=S)OC[C@H]2O[C@@H](n3cc(C)c(=O)[nH]c3=O)C[C@@H]2OP(O)(=S)OC[C@H]2O[C@@H](n3ccc(N)nc3=O)[C@H](O)[C@@H]2OP(O)(=S)OC[C@H]2O[C@@H](n3ccc(N)nc3=O)[C@H](O)[C@@H]2OP(O)(=S)OC[C@H]2O[C@@H](n3ccc(N)nc3=O)[C@H](O)[C@@H]2OP(O)(=S)OC[C@H]2O[C@@H](n3cnc4c(=O)[nH]c(N)nc43)[C@H](O)[C@@H]2OP(O)(=S)OC[C@H]2O[C@@H](n3cnc4c(=O)[nH]c(N)nc43)[C@H](O)[C@@H]2OP(O)(=S)OC[C@H]2O[C@@H](n3cc(C)c(=O)[nH]c3=O)C[C@@H]2OP(O)(=S)OC[C@@]23CO[C@@H]([C@H](n4cc(C)c(=O)[nH]c4=O)O2)[C@@H]3OP(O)(=S)OC[C@@]23CO[C@@H]([C@H](n4ccc(N)nc4=O)O2)[C@@H]3O)c(=O)nc1N (stereo partly drawn)
Activity (Mus musculus [3]): Active
Activity (Mus musculus [4]): Non-toxic
Activity (Mus musculus [5]): Active

COCCO[C@@H]1[C@H](O)[C@@H](COP(O)(=S)O[C@H]2[C@@H](OCCOC)[C@H](n3cc(C)c(N)nc3=O)O[C@@H]2COP(O)(=S)O[C@H]2[C@@H](OCCOC)[C@H](n3cc(C)c(=O)[nH]c3=O)O[C@@H]2COP(O)(=S)O[C@H]2[C@@H](OCCOC)[C@H](n3cc(C)c(=O)[nH]c3=O)O[C@@H]2COP(O)(=S)O[C@H]2[C@@H](OCCOC)[C@H](n3cc(C)c(N)nc3=O)O[C@@H]2COP(O)(=S)O[C@H]2[C@@H](O)[C@H](n3cc(C)c(N)nc3=O)O[C@@H]2COP(O)(=S)O[C@H]2[C@@H](O)[C@H](n3cc(C)c(N)nc3=O)O[C@@H]2COP(O)(=S)O[C@H]2C[C@H](n3cc(C)c(=O)[nH]c3=O)O[C@@H]2COP(O)(=S)O[C@H]2[C@@H](O)[C@H](n3cnc4c(=O)[nH]c(N)nc43)O[C@@H]2COP(O)(=S)O[C@H]2[C@@H](O)[C@H](n3cnc4c(N)ncnc43)O[C@@H]2COP(O)(=S)O[C@@H]2[C@H](O)[C@@H](COP(O)(=S)O[C@H]3[C@@H](O)[C@H](n4cnc5c(=O)[nH]c(N)nc54)O[C@@H]3COP(O)(=S)O[C@H]3[C@@H](O)[C@H](n4cnc5c(=O)[nH]c(N)nc54)O[C@@H]3COP(O)(=S)O[C@H]3C[C@H](n4cc(C)c(=O)[nH]c4=O)O[C@@H]3COP(O)(=S)O[C@H]3C[C@H](n4cc(C)c(=O)[nH]c4=O)O[C@@H]3COP(O)(=S)O[C@H]3[C@@H](OCCOC)[C@H](n4cc(C)c(=O)[nH]c4=O)O[C@@H]3COP(O)(=S)O[C@H]3[C@@H](OCCOC)[C@H](n4cc(C)c(N)nc4=O)O[C@@H]3COP(O)(=S)O[C@H]3[C@@H](OCCOC)[C@H](n4ccc(N)nc4=O)O[C@@H]3COP(O)(=S)O[C@H]3[C@@H](OCCOC)[C@H](n4cc(C)c(N)nc4=O)O[C@@H]3COP(O)(=S)O[C@H]3[C@@H](OCCOC)[C@H](n4cc(C)c(N)nc4=O)O[C@@H]3CO)O[C@H]2n2cnc3c(N)ncnc32)O[C@H]1n1cc(C)c(N)nc1=O (stereo partly drawn)
Activity (Mus musculus [3]): Active
Activity (Mus musculus [4]): Non-toxic
Activity (Mus musculus [5]): Active

Cc1cn([C@@H]2O[C@@]3(COP(O)(=S)O[C@H]4[C@H]5OC[C@]4(COP(O)(=S)O[C@@H]4[C@H](O)[C@@H](COP(O)(=S)O[C@H]6[C@@H](O)[C@H](n7cnc8c(=O)[nH]c(N)nc87)O[C@@H]6COP(O)(=S)O[C@H]6[C@@H](O)[C@H](n7ccc(N)nc7=O)O[C@@H]6COP(O)(=S)O[C@H]6[C@@H](O)[C@H](n7ccc(N)nc7=O)O[C@@H]6COP(O)(=S)O[C@H]6C[C@H](n7cc(C)c(=O)[nH]c7=O)O[C@@H]6COP(O)(=S)O[C@H]6[C@@H](O)[C@H](n7ccc(N)nc7=O)O[C@@H]6COP(O)(=S)O[C@H]6C[C@H](n7cc(C)c(=O)[nH]c7=O)O[C@@H]6COP(O)(=S)O[C@H]6[C@@H](O)[C@H](n7cnc8c(=O)[nH]c(N)nc87)O[C@@H]6COP(O)(=S)O[C@H]6[C@@H](O)[C@H](n7cnc8c(=O)[nH]c(N)nc87)O[C@@H]6COP(O)(=S)O[C@H]6[C@@H](O)[C@H](n7cnc8c(N)ncnc87)O[C@@H]6COP(O)(=S)O[C@H]6[C@H]7OC[C@]6(COP(O)(=S)O[C@H]6[C@H]8OC[C@]6(CO)O[C@H]8n6cc(C)c(=O)[nH]c6=O)O[C@H]7n6cc(C)c(=O)[nH]c6=O)O[C@H]4n4cnc6c(N)ncnc64)O[C@H]5n4cc(C)c(=O)[nH]c4=O)CO[C@@H]2[C@@H]3O)c(=O)nc1N (stereo partly drawn)
Activity (Mus musculus [3]): Active
Activity (Mus musculus [4]): Non-toxic
Activity (Mus musculus [5]): Active

Cc1cn([C@@H]2O[C@@]3(COP(O)(=S)O[C@H]4[C@H]5OC[C@]4(COP(O)(=S)O[C@@H]4[C@H](O)[C@@H](COP(O)(=S)O[C@H]6[C@@H](O)[C@H](n7cnc8c(=O)[nH]c(N)nc87)O[C@@H]6COP(O)(=S)O[C@H]6[C@@H](O)[C@H](n7ccc(N)nc7=O)O[C@@H]6COP(O)(=S)O[C@H]6[C@@H](O)[C@H](n7ccc(N)nc7=O)O[C@@H]6COP(O)(=S)O[C@H]6C[C@H](n7cc(C)c(=O)[nH]c7=O)O[C@@H]6COP(O)(=S)O[C@H]6[C@@H](O)[C@H](n7ccc(N)nc7=O)O[C@@H]6COP(O)(=S)O[C@H]6C[C@H](n7cc(C)c(=O)[nH]c7=O)O[C@@H]6COP(O)(=S)O[C@H]6[C@@H](O)[C@H](n7cnc8c(=O)[nH]c(N)nc87)O[C@@H]6COP(O)(=S)O[C@H]6[C@@H](O)[C@H](n7cnc8c(=O)[nH]c(N)nc87)O[C@@H]6COP(O)(=S)O[C@H]6[C@@H](O)[C@H](n7cnc8c(N)ncnc87)O[C@@H]6COP(O)(=S)O[C@H]6[C@H]7OC[C@]6(COP(O)(=S)O[C@H]6[C@H]8OC[C@]6(COP(O)(=S)O[C@H]6[C@H]9OC[C@]6(CO)O[C@H]9n6cc(C)c(=O)[nH]c6=O)O[C@H]8n6cc(C)c(=O)[nH]c6=O)O[C@H]7n6cc(C)c(=O)[nH]c6=O)O[C@H]4n4cnc6c(N)ncnc64)O[C@H]5n4cc(C)c(=O)[nH]c4=O)CO[C@@H]2[C@@H]3OP(O)(=S)OC[C@@]23CO[C@@H]([C@H](n4cnc5c(=O)[nH]c(N)nc54)O2)[C@@H]3O)c(=O)nc1N (stereo partly drawn)
Activity (Mus musculus [3]): Active
Activity (Mus musculus [4]): Non-toxic
Activity (Mus musculus [5]): Active

Cc1cn([C@@H]2O[C@@]3(COP(O)(=S)O[C@H]4[C@H]5OC[C@]4(COP(O)(=S)O[C@@H]4[C@H](O)[C@@H](COP(O)(=S)O[C@H]6[C@@H](O)[C@H](n7cnc8c(=O)[nH]c(N)nc87)O[C@@H]6COP(O)(=S)O[C@H]6[C@@H](O)[C@H](n7ccc(N)nc7=O)O[C@@H]6COP(O)(=S)O[C@H]6[C@@H](O)[C@H](n7ccc(N)nc7=O)O[C@@H]6COP(O)(=S)O[C@H]6C[C@H](n7cc(C)c(=O)[nH]c7=O)O[C@@H]6COP(O)(=S)O[C@H]6[C@@H](O)[C@H](n7ccc(N)nc7=O)O[C@@H]6COP(O)(=S)O[C@H]6C[C@H](n7cc(C)c(=O)[nH]c7=O)O[C@@H]6COP(O)(=S)O[C@H]6[C@@H](O)[C@H](n7cnc8c(=O)[nH]c(N)nc87)O[C@@H]6COP(O)(=S)O[C@H]6[C@@H](O)[C@H](n7cnc8c(=O)[nH]c(N)nc87)O[C@@H]6COP(O)(=S)O[C@H]6[C@@H](O)[C@H](n7cnc8c(N)ncnc87)O[C@@H]6COP(O)(=S)O[C@H]6[C@H]7OC[C@]6(COP(O)(=S)O[C@H]6[C@H]8OC[C@]6(COP(O)(=S)O[C@H]6[C@H]9OC[C@]6(CO)O[C@H]9n6cc(C)c(=O)[nH]c6=O)O[C@H]8n6cc(C)c(=O)[nH]c6=O)O[C@H]7n6cc(C)c(=O)[nH]c6=O)O[C@H]4n4cnc6c(N)ncnc64)O[C@H]5n4cc(C)c(=O)[nH]c4=O)CO[C@@H]2[C@@H]3O)c(=O)nc1N (stereo partly drawn)
Activity (Mus musculus [3]): Active
Activity (Mus musculus [4]): Non-toxic
Activity (Mus musculus [5]): Active
